Experimental data as given in ChEMBL document CHEMBL1255440, “An antimicrobial peptide that targets DNA repair intermediates in vitro inhibits Salmonella growth within murine macrophages” (Antimicrob Agents Chemother, 2010).
Activity calls are given as the source filed them. The rule behind the calls is not given here.

Tested on: Salmonella typhimurium
Assay: Antibacterial activity against 1 MOI Salmonella enterica subsp. enterica serovar Typhimurium infected in mouse J774A1 cells assessed as reduction in bacterial growth at 2.5 times MIC
Format: functional, organism-based
Settings: J774.A1
In short: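 J774A.1 cells or thioglycolate-elicited BALB/c peritoneal macrophages seeded at 200,000/well, overnight 37°C 5% CO2; infected with GFP strain SDT1416, 1 h invasion, washed, 1 h in DMEM with 15 μg/ml gentamicin. Then fresh DMEM plus 15 μg/ml gentamicin with or without peptide (DMSO vehicle) for 24 h at 37°C; macrophages lysed with 1% Triton X-100, plated on LB agar for CFU.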

Compound: N=C(N)NCCC[C@H](NC(=O)[C@H](CS)NC(=O)[C@H](Cc1ccc(O)cc1)NC(=O)[C@H](Cc1c[nH]c2ccccc12)NC(=O)[C@H](CCCNC(=N)N)NC(=O)[C@@H](N)Cc1c[nH]c2ccccc12)C(=O)O
- Activity: Active
